Data published in ChEMBL document CHEMBL1126900, “Transformation of heterocyclic reversible monoamine oxidase-B inactivators into irreversible inactivators by N-methylation” (J Med Chem, 1993).

Molecular target: T1, Amine oxidase [flavin-containing] B (Bos taurus, UniProt P56560)
T1 sequence (P56560 whole entry): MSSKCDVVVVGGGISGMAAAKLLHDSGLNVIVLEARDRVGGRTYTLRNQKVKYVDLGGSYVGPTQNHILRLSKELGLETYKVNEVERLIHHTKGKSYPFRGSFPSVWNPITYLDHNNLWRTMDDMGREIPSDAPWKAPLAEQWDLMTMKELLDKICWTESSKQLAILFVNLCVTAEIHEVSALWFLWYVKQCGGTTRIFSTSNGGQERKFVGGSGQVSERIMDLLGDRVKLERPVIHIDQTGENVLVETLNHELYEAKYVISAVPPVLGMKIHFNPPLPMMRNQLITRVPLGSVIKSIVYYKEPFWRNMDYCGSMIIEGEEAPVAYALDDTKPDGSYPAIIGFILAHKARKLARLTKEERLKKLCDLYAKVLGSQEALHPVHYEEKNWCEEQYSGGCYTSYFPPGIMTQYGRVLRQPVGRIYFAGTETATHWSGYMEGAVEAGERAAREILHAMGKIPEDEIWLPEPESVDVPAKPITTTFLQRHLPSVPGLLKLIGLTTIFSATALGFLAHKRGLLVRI
Test: Kinetic constant for inactivation of MAO B from replot of half-lives of inactivation
Conditions: for kinact: cattle
How it was run: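 Bovine liver MAO-B (specific activity 4–6 units/mg) preincubated at 25 °C with inactivator hydrochloride at various concentrations, or none (control), in 100 mM potassium phosphate pH 7.40 with 2.0 mM glutathione. Aliquots taken periodically and assayed with 0.50 mM cinnamylamine in 100 mM Tris pH 9.0, 25 °C. Activity corrected against control. KI and kinact obtained by Kitz–Wilson replot of inactivation half-lives.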

Ki [mM]	kinact [s⁻¹]	Structure (SMILES)
0.067	0.00233	NCC1CN(c2ccc(OCc3cccc(Cl)c3)cc2)C(=O)O1 (stereo unspecified)
300	5.83e-05	COc1ccc(N2CC(CN(C)C)CC2=O)cc1 (stereo unspecified)
200	0.000283	COc1ccc([C@H]2C[C@@H](CN(C)C)OC2=O)cc1
4.7	3.17e-05	CNCC1CN(c2ccc(OC)cc2)C(=O)O1 (stereo unspecified)
–	1.33e-05	COc1ccc(N2CC(CN)OC2=O)cc1 (stereo unspecified)
50	5.83e-05	CNCC1CC(=O)N(c2ccc(OC)cc2)C1 (stereo unspecified)
13.3	5e-05	COc1ccc(N2CC(CN(C)C)OC2=O)cc1 (stereo unspecified)
6.7	1.12e-05	COc1ccc(N2CC(CN)CC2=O)cc1 (stereo unspecified)
0.2	0.000417	CNCC1CN(c2ccc(OCc3cccc(Cl)c3)cc2)C(=O)O1 (stereo unspecified)
6.7	7.33e-05	COc1ccc(C2CC(CN)OC2=O)cc1 (stereo unspecified)
0.5	0.00137	CN(C)CC1CN(c2ccc(OCc3cccc(Cl)c3)cc2)C(=O)O1 (stereo unspecified)
